# Sampled rows, rich in hits. Any-hit rate of the full collection: about 3.4%.
# rRNA inh HTS: inhibitors of bacterial rRNA selective over humanized ribosomes; GFP signal change (wild-type ribosome), % (test concentration not listed); E. coli WT GFP vs humanized-ribosome RFP mutants, fluorescence, 24 h; stronger effect = lower value; DMSO median 0, no signal -100; hit rate 1.6% among 350,000;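 active = significant combined selectivity score with lowered wild-type GFP, culture density cut under 30%, mutant RFP and density less affected; inactive = any of these conditions unmet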
# AF4-AF9 inh: MLL-AF4/AF9 protein interaction inhibition | hit rate 0.47% among 350,000 | AlphaScreen, biotin-AF4 peptide binding to FLAG-AF9 | inhibition, % at 10 µM | P42568;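 active = every replicate reaching a set inhibition limit, whatever the replicate mean, cut at about 25% in these data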;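 also: 0% = plate neutral control median and 100% = total signal loss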
# Target sequence (P42568 whole entry, looked up): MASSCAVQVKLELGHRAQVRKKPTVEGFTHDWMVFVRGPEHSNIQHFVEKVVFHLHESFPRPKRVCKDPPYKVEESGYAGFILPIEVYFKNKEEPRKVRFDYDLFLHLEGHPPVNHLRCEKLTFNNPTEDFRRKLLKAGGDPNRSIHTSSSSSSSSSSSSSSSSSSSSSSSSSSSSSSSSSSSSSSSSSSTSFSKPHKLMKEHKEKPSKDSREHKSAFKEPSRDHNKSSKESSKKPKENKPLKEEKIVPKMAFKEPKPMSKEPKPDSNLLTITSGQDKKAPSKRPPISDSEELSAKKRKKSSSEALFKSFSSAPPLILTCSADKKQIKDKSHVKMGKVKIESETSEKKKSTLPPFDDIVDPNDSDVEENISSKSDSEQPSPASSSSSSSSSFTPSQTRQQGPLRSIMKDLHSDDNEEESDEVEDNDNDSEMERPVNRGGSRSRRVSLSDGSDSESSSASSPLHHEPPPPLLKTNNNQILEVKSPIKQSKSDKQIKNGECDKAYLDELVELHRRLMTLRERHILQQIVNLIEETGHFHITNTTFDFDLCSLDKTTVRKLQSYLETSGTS
# S100A4 MyoIIA: S100A4-myosin IIA interaction inhibition; S100A4/TAMRA-MyoIIA peptide fluorescence polarization; hit rate 0.14% among 360,000; inhibition, % at 10.7 µM;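 active = mean inhibition of at least 70% across replicates, with every replicate also reaching that level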
#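 Test system: S100A4 monomer protein. Medium: HEPES buffer with Ca2+, pH 7.2. Reagent: fluorescent myosin IIA peptide, 5 nM. Compound dosing: single-point compound testing. Timing: 5 min between mix addition and reading. Benchmarks: DMSO neutral and TFP positive wells.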
# SIRT5 inh: inhibitors of human sirtuin-5 desuccinylase. Purified SirT5, succinyl-peptide AMC, trypsin-coupled fluorescence. inhibition, % at 15 µM. AID 652115. hit rate 1.1% among 330,000; in the data active = inhibition above about 15%
# ERAP1 inh: inhibitors of human ERAP1 aminopeptidase; inhibition, % at 10.7 µM; AID 652197; hit rate 0.15% among 340,000; recombinant ERAP1, Leu-AMC fluorescence, 60 min;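 active = mean replicate inhibition of at least 30%, or all replicates individually reaching that 30% level; inactive = mean below 30% and not every replicate reaching it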;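 also: 0% = neutral control wells and 100% = L-leucinethiol positive control wells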
# E-selectin induc: E-selectin induction on HUVECs | AID 686992 | hit rate 0.37% among 260,000 | P16581 | HUVEC E-selectin immunofluorescence imaging; normalized: neutral wells 0, TNF-alpha wells 100 | activation, % at 7.58 µM;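 active = mean E-selectin-positive cell signal at least 10% of the positive control, reached in at least 60% of replicates, without over 20% cell loss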
#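 assay system = HUVEC, human umbilical vein endothelial cells | input = 3,000 HUVEC seeded per well | medium = EGM-2 growth medium on 0.1% gelatin-coated wells | dosing = one compound dose added by pin transfer | signal = immunofluorescence imaging | read-out basis = % PE-positive cells | control set = TNF-alpha, DMSO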
# Numbers without * were called inactive; ? = inconclusive; . = not tested or not shown.
SMILES,rRNA inh HTS,AF4-AF9 inh,S100A4 MyoIIA,SIRT5 inh,ERAP1 inh,E-selectin induc
CC(C)c1ccc(NC(=S)Nc2ccc3cn[nH]c3c2)cc1,-46*,-2,-1,0,0,6
Cc1cc(C(=O)N/N=C/c2cc(Br)cc(Br)c2OC(=O)c2cccc(F)c2)n[nH]1,-31*,0,-5,-1,3,.
C[C@H](CO)N1C[C@H](C)[C@H](CN(C)Cc2ccc3c(c2)OCO3)Oc2ccc(NC(=O)NC3CCCCC3)cc2CC1=O,1,-2,21,1,0,2
COc1cc(NC(=O)Nc2ccc(Cl)c(Cl)c2)c(C(=O)O)cc1OC,-40*,-16,3,-20,0,.
COCCn1nnnc1C(c1cc2cc(OC)ccc2[nH]c1=O)N1CCC(Cc2ccccc2)CC1 (centres undefined),5,-38,-4,17*,1,.
CN(C)CC(=O)Nc1ccc2c(c1)[C@H]1C[C@H](CC(=O)NCc3cccnc3)O[C@@H](CO)[C@H]1O2,0,0,-13,-1,-1,0
Cc1c(C#N)c(NC(=O)CCl)n(Cc2ccccc2)c1C,15,4,-13,0,-1,.
COc1ccc(S(=O)(=O)N(C)C[C@@H]2Oc3c(NS(=O)(=O)c4ccc(C)cc4)cccc3C(=O)N([C@@H](C)CO)C[C@@H]2C)cc1,-2,3,-18,13,7,0
CNC(=S)N(CCc1c(C)[nH]c2ccc(OC)cc12)Cc1ccco1,-23*,?,-3,-2,1,0
O=C1NC(Cc2ccc(O)cc2)c2nc3cc(F)ccc3c(=O)n2-c2ncccc21 (centres undefined),6,-2,-1,2,4,0
CCN(CC)c1ccc(S(=O)(=O)N2CCOCC2)cc1NC(=O)CN1CCN(Cc2ccccc2)CC1,-22,12,-1,29*,.,1
C[C@H]1CN([C@@H](C)CO)S(=O)(=O)c2ccc(/C=C/c3ccccc3)cc2O[C@@H]1CN(C)C(=O)NC1CCCCC1,-4,7,3,30*,1,.
CCN(CC)C(=O)CSc1nc2c(sc(=S)n2-c2ccc(C)cc2C)c(=O)[nH]1,-27*,5,-3,1,1,.
Cc1cccc(-c2n[nH]c(S(C)(=O)=O)c2C#N)c1,-16,97*,12,-2,0,9
CC(C)C(=O)N1CCN(c2ccccc2NC(=O)COc2ccccc2)CC1,-27*,-2,2,0,-4,9
S=C(NCCCN1CCOCC1)Nc1cccc(-c2nnc3n2CCCCC3)c1,15,-3,-1,16*,0,1
CCOc1cccc(C(=O)Nc2ccc3oc(Cc4ccc(Cl)cc4)nc3c2)c1,-30*,.,-5,4,2,.
O=C(CSCc1ccccc1)N/N=C/c1ccccc1OCc1ccccc1,-27*,5,2,-4,14,.
CC(C)N(Cc1nc(-c2ccccc2)no1)C(=O)c1ccc2c(c1)OCO2,-29*,-5,-6,1,1,.
CSc1ccccc1OCc1cc(C(=O)NCCN2CCCc3ccccc32)no1,-6,1,95*,0,0,.
CCC1=[N+](C)c2cccc3cccc(c23)N1C,11,-1,21,2,36*,.
CCC(=O)N[C@@H]1C[C@@H]2O[C@H](CO)CC[C@@H]2O[C@@H]1CCc1ccc(-c2cccc(OC)c2)cc1,.,1,3,-5,-1,.
CC(C)C[C@H]1COCc2cn(nn2)CC[C@H](Cc2cccc(Cl)c2)C(=O)N1,0,.,.,.,.,.
C[C@@H]1CN([C@H](C)CO)S(=O)(=O)c2ccc(C3=CCCC3)cc2O[C@@H]1CN(C)S(=O)(=O)c1cn(C)cn1,-1,-1,-1,-14,0,1
O=C(Nc1ccc(Br)cc1Br)C1CC(=O)N(Cc2ccccc2)C1 (centres undefined),-34*,-13,0,-6,5,.
SMILES,rRNA inh HTS,AF4-AF9 inh,S100A4 MyoIIA,SIRT5 inh,ERAP1 inh,E-selectin induc
C[C@H]1CCCCO[C@@H](CN(C)C(=O)CCCN(C)C)[C@@H](C)CN([C@@H](C)CO)C(=O)c2cc(NC(=O)c3ccccc3)ccc2O1,0,-1,3,5,1,1
COc1ccccc1C(=O)N1C[C@H]2[C@@H](c3ccccc31)[C@@H](CO)N2C(=O)C1CCOCC1,-1,0,-21,4,1,0
Oc1cccc(NC(=S)N=Nc2c(O)[nH]c3ccccc23)c1,-54*,.,-2,3,8,.
COc1ccc(S(=O)(=O)N2C[C@@H](O)COC[C@H]3O[C@H](CC(=O)NCc4ccc(Cl)c(Cl)c4)CC[C@@H]32)cc1,-54,1,5,6,0,0
COc1cccc(S(=O)(=O)N(C)C[C@H]2Oc3cc(C4=CCCC4)ccc3S(=O)(=O)N([C@@H](C)CO)C[C@H]2C)c1,7,0,-1,21*,3,0
CCCC(=O)Nc1ccc2c(c1)OC[C@H](C)N(Cc1ccccc1)C[C@@H](C)[C@@H](OC)CN(C)C2=O,-2,3,-1,37*,5,0
C[C@@H]1CCCCO[C@H](CN(C)CC2CCCCC2)[C@@H](C)CN([C@H](C)CO)C(=O)c2cc(NS(=O)(=O)c3cccs3)ccc2O1,3,10,14,1,-2,0
CS(=O)(=O)N1[C@H](C#N)[C@@H](c2ccc(C#CC3CCCC3)cc2)[C@@H]1CO,-60,3,-8,1,3,0
CC(=O)N(C)C[C@@H]1Oc2ncc(-c3cccc(C#N)c3)cc2C(=O)N([C@@H](C)CO)C[C@@H]1C,2,-4,4,3,2,0
CCCNC(=O)N[C@H]1C=C[C@@H](CC(=O)N2CCN(C)CC2)O[C@@H]1CO,1,6,125*,6,3,0
CC1CCCCN1C(=S)NC(=O)c1cccs1 (centres undefined),17,-43,2,-3,-5,.
Cc1ccc(S(=O)(=O)Nc2ccc3c(c2)C(=O)N([C@@H](C)CO)C[C@H](C)[C@H](CN(C)Cc2ccc(C(F)(F)F)cc2)OCCCC[C@@H](C)O3)cc1,2,-1,-3,18*,-1,.

# Source: PubChem BioAssay (Broad Institute)
